Calls of active or inactive are those of the source. The rule behind the calls is not given here.
What was measured:
Adenosine receptor A2a [1] = molecular target: T1, Adenosine receptor A2a (Homo sapiens, UniProt P29274); assay: Displacement of [3H]ZM241385 human A2AR (1 to 316 residues) expressed in Pichia pastoris SMD1168 cell membranes
Adenosine receptor A2a [2] = molecular target: T1, Adenosine receptor A2a; assay: Displacement of [3H]ZM241385 human A2AR […] expressed in […] cell membranes incubated for 0.5 hrs
Method in brief: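 HEK293 cell membranes stably expressing hA2AR, 10 μg protein per tube. Buffer 25 mM Tris-HCl pH 7.4, 5 mM MgCl2, 0.1% CHAPS. [3H]ZM241385 displaced by increasing compound concentrations at 25°C for 0.5 h (standard) or 3 h. Nonspecific binding defined with 100 µM NECA. Stopped by GF/B filtration and scintillation counting. Apparent pKi, means ± SEM of three experiments in duplicate. Shift = pKi(3h) − pKi(0.5h).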

Adenosine receptor A2a [3] = molecular target: T1, Adenosine receptor A2a; assay: Potency shift, difference in pKi for displacement of [3H]ZM241385 human A2AR (1 to 316 residues) expressed in Pichia pastoris SMD1168 cell membranes incubated for 0.5 hrs to pKi for displacement of [3H]ZM241385 human A2AR (1 to 316 residues) expressed in Pichia pastoris SMD1168 cell membranes incubated for 3 hrs
Homo sapiens = organism: Homo sapiens; assay: Selectivity for human A2AR (1 to 316 residues) expressed in Pichia pastoris SMD1168 cell membranes over human A3AR
Adenosine receptor A2a [4] = molecular target: T1, Adenosine receptor A2a; assay: Covalent binding to human A2AR (1 to 316 residues) expressed in Pichia pastoris SMD1168 cell membranes assessed as radioligand binding level pre-incubated at 1.5 to 5 nM followed by compound wash out before [3H]ZM241385 addition (reference value: 65 +/- 2%)
Adenosine receptor A2a [5] = molecular target: T1, Adenosine receptor A2a; assay: Photoaffinity labelling of N-terminal FLAG-tagged and C-terminal His-tagged human adenosine A2A receptor expressed in HEK293 cell membranes at 1 uM incubated for 1 hr by SDS PAGE and Western blot analysis based affinity-based protein labeling assay
Method in brief: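 Membranes (1 mg/mL in 50 mM Tris-HCl pH 7.4) came from HEK293 transiently transfected 48 h with FLAG-hA2AR-His. Incubated with probe (0.1–3 μM) or 1% DMSO for 1 h at room temperature. Click at room temperature for 1 h, with CuSO4 added last: 4.4 μM Cy3-azide, 33 mM ascorbate, 1.1 mM THPTA, 5.6 mM CuSO4. Denatured 30 min at 37°C. Read-out: in-gel fluorescence, with anti-FLAG Western blot (~50 kDa).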

Adenosine receptor A2a [6] = molecular target: T1, Adenosine receptor A2a; assay: Photoaffinity labelling of purified human A2AR (1 to 316 residues) by SDS-PAGE analaysis
Method in brief: (§1)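 His-tagged hA2AR (residues 1–316) from Pichia pastoris was purified by HisTrap, diluted to 0.1 mg/mL in 25 mM HEPES pH 7.5, 100 mM NaCl, 10 μM LMNG. Incubated with probe at a range of concentrations or 1% DMSO for 1 h on ice. CuAAC click on ice, 1 h: 5.6 mM CuSO4, 33 mM ascorbate, 1.1 mM THPTA, 4.4 μM Cy3-azide. Read-out: SDS-PAGE in-gel fluorescence of the ~47 kDa band, normalized to anti-His immunoblot. pEC50 fitted; three experiments.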

Adenosine receptor A2a [7] = molecular target: T1, Adenosine receptor A2a; assay: Photoaffinity labelling of purified human A2AR (1 to 316 residues) by SDS-PAGE analaysis pretreated with 10 uM ZM241385 followed by compound addition at 1 uM by competitive labeling assay
Method in brief: (§2)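 Purified hA2AR (0.1 mg/mL) was preincubated 1 h on ice with 10 μM competitor or 1% DMSO. Then labeled with 1 μM probe for 0.5 h on ice. CuAAC with Cy3-azide followed, then SDS-PAGE in-gel fluorescence normalized to anti-His immunoblot. Three experiments; Student's t-test.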

Adenosine receptor A2a [8] = molecular target: T1, Adenosine receptor A2a; assay: Photoaffinity labelling of purified human A2AR (1 to 316 residues) by Western blot analysis; method in brief: as §1
Adenosine receptor A2a [9] = molecular target: T1, Adenosine receptor A2a; assay: Photoaffinity labelling of purified human A2AR (1 to 316 residues) by SDS-PAGE analaysis pretreated with 10 uM LUF7445 followed by compound addition at 1 uM by competitive labeling assay; method in brief: as §2

T1 sequence (P29274 whole entry, the tested form may be a part): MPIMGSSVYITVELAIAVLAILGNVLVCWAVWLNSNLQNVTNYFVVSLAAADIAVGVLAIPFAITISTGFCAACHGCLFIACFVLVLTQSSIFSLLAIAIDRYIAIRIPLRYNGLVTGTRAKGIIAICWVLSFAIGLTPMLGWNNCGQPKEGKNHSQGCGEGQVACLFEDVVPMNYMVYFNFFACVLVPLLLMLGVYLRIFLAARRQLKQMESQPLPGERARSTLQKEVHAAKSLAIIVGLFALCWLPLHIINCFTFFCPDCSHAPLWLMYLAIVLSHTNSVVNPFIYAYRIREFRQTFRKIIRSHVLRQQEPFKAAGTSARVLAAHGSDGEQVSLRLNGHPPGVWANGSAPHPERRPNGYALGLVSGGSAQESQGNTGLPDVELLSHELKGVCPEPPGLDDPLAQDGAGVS

Row | SMILES | inhibition (Adenosine receptor A2a [1]) | Ki (Adenosine receptor A2a [2]) [nM] | inhibition (Adenosine receptor A2a [2]) | fold change (FC) (Adenosine receptor A2a [3]) | Selectivity ratio (Homo sapiens) | Activity (Adenosine receptor A2a [4]) [%] | Activity (Adenosine receptor A2a [5]) | Activity (Adenosine receptor A2a [6]) | EC50 (Adenosine receptor A2a [6]) [nM] | Activity (Adenosine receptor A2a [7]) | Activity (Adenosine receptor A2a [8]) | Activity (Adenosine receptor A2a [9])
1 | Nc1nc(NCCCCNC(=O)c2ccc(S(=O)(=O)F)cc2)nc2nc(-c3ccco3)nn12 | Dose-dependent effect | 6.31 | Dose-dependent effect | 0.85 |  |  |  |  |  |  |  | 
2 | Nc1nc(NCCCCCNC(=O)c2ccc(S(=O)(=O)F)cc2)nc2nc(-c3ccco3)nn12 | Dose-dependent effect | 2.75 | Dose-dependent effect | 0.65 |  |  |  |  |  |  |  | 
3 | C#CCN(CCCCCNc1nc(N)n2nc(-c3ccco3)nc2n1)C(=O)c1ccc(S(=O)(=O)F)cc1 | Dose-dependent effect | 3.89 |  | 0.41 | < 10 | 43 | Active | Dose-dependent effect | 794 | inactive | Active | inactive
4 | Nc1nc(NCCCNC(=O)c2ccc(S(=O)(=O)F)cc2)nc2nc(-c3ccco3)nn12 |  | 5.37 |  | 0.72 |  |  |  |  |  |  |  | 

Source: ChEMBL document CHEMBL4145682, “An Affinity-Based Probe for the Human Adenosine A2A Receptor” (J Med Chem, 2018)
